Here are results for one molecule from ChEMBL document CHEMBL3588770, “Novel spirohydantoin derivative as a potent multireceptor-active antipsychotic and antidepressant agent” (Bioorg Med Chem, 2015).

Active and inactive are the calls of the source. The rule behind the calls is not given here.

One may read the ED50 as the midpoint of the dose-response relation. What is called inhibition in vivo is the drop in the measured response relative to a control, in per cent.

Data set [1] relates to Rattus norvegicus. Put plainly: Inhibition of 8-OH-DPAT-induced lower lip retraction in Wistar rat at 5 to 40 mg/kg, ip administered 45 mins before 8-OH-DPAT administration. In kind it is functional, organism-based. In short, it runs like this: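 Wistar rats, 5-6 per dose, given compound i.p. (1% Tween 80 suspension) 45 min before 8-OH-DPAT (1 mg/kg). Lower lip retraction was scored 15, 30 and 45 min after 8-OH-DPAT on a 0/0.5/1 scale (incisor visibility), giving a maximum total of 3. Mean ± SEM, ANOVA with Bonferroni test.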

Data set [2] deals with Mus musculus. The data set can be described thus: In vivo partial agonist activity at 5HT1A receptor in CD-1 mouse assessed as change in body temperature at 10 mg/kg, ip measured after 30 mins (reference value: -0.1 degC). In kind it is functional, organism-based. In outline:
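Male CD-1 mice, 7-9 per dose, dosed i.p. Rectal temperature was recorded at 30, 60, 90 and 120 min. Results are the change from basal temperature taken at the start of the experiment.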

Data set [3] concerns Mus musculus. Put plainly: In vivo agonist activity at 5HT2A receptor in Swiss albino mouse assessed as induction of head twitch response at 5 to 40 mg/kg, ip. The data set is classed as functional, organism-based.
The species named for data set [4] is Mus musculus. The data set can be described thus: Ratio of MED for catalepsy in CD-1 mouse to ED50 for antipsychotic activity in CD-1 mouse.
Data set [5] deals with Rattus norvegicus. Put plainly: Induction of lower lip retraction in Wistar rat at 5 to 40 mg/kg, ip. In kind it is functional, organism-based.
Data set [6] deals with Mus musculus. Put plainly: Antipsychotic activity in CD-1 mouse assessed as inhibition of D-amphetamine-induced hyperlocomotor activity at 0.156 to 0.625 mg/kg, ip. In kind it is functional, organism-based. In short, it runs like this: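 Male CD-1 mice, 8-10 per dose. d-Amphetamine was given s.c. 30 min pretest; test compound i.p. 60 min pretest in 1% Tween 80. After 30 min habituation in the activity monitor, ambulation crossings were counted for 1 h, recorded every 5 min.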

Data set [7] deals with Mus musculus. Put plainly: In vivo antagonist activity at D2 receptor in ip dosed Swiss albino mouse assessed as inhibition of apomorphine-induced climbing behaviour administered 10 mins prior to apomophine injection measured after 20 mins. In kind it is functional. In short, it runs like this:
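Male Swiss albino mice, 5-6 per dose, in metal-bar cages. Compound i.p. was followed 10 min later by apomorphine 3 mg/kg i.p. Climbing time (2–4 paws on the wall) was measured for 2 min starting 20 min after apomorphine. ID50 is the dose inhibiting climbing by 50%.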

In data set [8] the test system is Mus musculus. The data set can be described thus: Toxicity in Swiss albino mouse assessed as stimulation of spontaneous locomotor activity at 2.5 to 5 mg/kg, ip measured during 2-6 mins session. In kind it is organism-based. The conditions noted are these: in vivo. In outline: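 Male Swiss albino mice, 8-10 per dose, received compound i.p. 60 min before testing. Each mouse was placed individually in a cage on an infrared activity monitor. Channel crossings (ambulation) were counted from 2 to 6 min, matching the forced swim test observation window.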

Data set [9] has as its system Mus musculus. Put plainly: In vivo partial agonist activity at 5HT1A receptor in CD-1 mouse assessed as change in body temperature at 5 mg/kg, ip measured after 30 mins (reference value: -0.1 degC). In kind it is functional, organism-based. In outline:
(§1)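 Male CD-1 mice, 7-9 per dose, compound suspended in 1% aqueous Tween 80 and given i.p. at 10 ml/kg. Rectal temperature was taken by thermometer 30, 60, 90 and 120 min after dosing. Change (Δt) is expressed against basal temperature measured at the start. Mean ± SEM, one-way ANOVA with Bonferroni test.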

In data set [10] the test system is Mus musculus. The data set can be described thus: Toxicity in ip dosed spontaneous locomotor activity CD-1 mouse model assessed as dose required to cause sedation. The data set is classed as organism-based. Conditions: in vivo. In outline:
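CD-1 mice, 8-10 per dose, with compound given i.p. in 1% Tween 80 suspension 60 min before testing. After 30 min habituation in individual cages, ambulation (channel crossings) was counted over 1 h, recorded every 5 min. Mean ± SEM, one-way ANOVA with Bonferroni test.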

In data set [11] the test system is Mus musculus. The data set can be described thus: Anti-depressant like activity in Swiss albino mouse assessed as shortening of immobility time at 5 mg/kg, ip by forced swim test. The data set is classed as functional. In short, it runs like this:
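Forced swim test in male Swiss albino mice, 7-9 per dose. Compound was given i.p. in 1% Tween 80 at 10 ml/kg, 60 min pretest. Mice swam for 6 min in a cylinder with 6 cm of water at 23-25 °C. Immobility was scored over the last 4 min. Analysis was one-way ANOVA with Bonferroni.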

Data set [12] has as its system Mus musculus. The data set can be described thus: In vivo partial agonist activity at 5HT1A receptor in CD-1 mouse assessed as change in body temperature at 10 mg/kg, ip measured after 60 mins (reference value: -0.1 degC). The data set is classed as functional, organism-based. In short, it runs like this:
as §1

On to `COc1ccccc1N1CCN(CCCCN2C(=O)NC3(CCCc4ccccc43)C2=O)CC1` (configuration not stated), for which the inhibition result in the data set on Rattus norvegicus [1] and in the data set with Mus musculus [6] was “Active” in each case. Also, the deltaT in the data set with Mus musculus [2] was -1.9 °C; in the data set with Mus musculus [9], -0.8 °C; with Mus musculus [12], -1.3 °C. In addition, the outcome in the data set with Mus musculus [3] and in the data set on Rattus norvegicus [5] was inactive. For the same molecule, the Ratio in the data set filed under Mus musculus [4] amounted to 50. In addition, the ED50 in the data set on Mus musculus [7] is 37.9 mg/kg. The Activity result with Mus musculus [8] was “Non-toxic”; in the data set on Mus musculus [10], 2.5 mg/kg. Further, the inhibition in vivo at 5 mg/kg in the data set on Mus musculus [11] was found to be 45%.
